Experimental findings from ChEMBL document CHEMBL1126297, “Synthesis and evaluation of analogues of (Z)-1-(4-methoxyphenyl)-2-(3,4,5-trimethoxyphenyl)ethene as potential cytotoxic and antimitotic agents” (J Med Chem, 1992) are described below.

Holding throughout (format): functional
One assay relates to A549. The experiment in a line: Compound was evaluated for cytotoxicity against human A-549 non-small cell lung cancer cell line. The following applies: read-out: ED50 (the source's name). The essentials: (§1)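 MTT colorimetric assay run in the Purdue Cell Culture Laboratory. Poorly water-soluble compounds were serially diluted in DMSO and added as 0.5 μL aliquots per well. Cells were incubated with compound for 6 days before MTT was added. […] The reported ED50 is the mean of two determinations.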

A further assay is filed under the species Bos taurus. Briefly: Inhibition of tubulin polymerization. The essentials: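 Bovine brain tubulin, purified to electrophoretic homogeneity, was preincubated at 37 °C with a range of compound concentrations and then chilled on ice. GTP was added and polymerization followed at 37 °C by turbidity at 350 nm. Extent was read at 20 min against two controls per experiment, and IC50 was determined graphically. Actives were run in ≥3 independent assays, inactives (IC50 > 40 μM) in ≥2.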

The test system of the next assay is HT-29. Briefly: Cytotoxicity against human HT-29 colon cell line. The following applies: read-out: ED50 (the source's name). The essentials:
as §1

The test system of another assay is SK-MEL-5. The experiment in a line: Compound was evaluated for cytotoxicity against human SKMEL-5 melanoma cell line. The note with it: read-out: ED50 (the source's name). The essentials: as §1
For a further assay, the system named is MCF7. Briefly: Cytotoxicity against human MCF-7 breast cancer cell line. The note with it: read-out: ED50 (the source's name). The essentials:
as §1

Assay [1] relates to MLM. Briefly: Cytotoxicity against human MLM melanoma cell line. The following applies: read-out: ED50 (the source's name). The essentials: as §1
The subject of assay [2] is MLM. The experiment in a line: Compound was evaluated for cytotoxicity against human MLM melanoma cell line. The note with it: read-out: ED50. The essentials: as §1

For orientation: IC50 means the concentration needed to halve the response being measured. `CCc1ccc(/C=C/c2cc(OC)c(OC)c(OC)c2)cc1`: the EC50 in the assay with A549 was 130 nM; in the assay on HT-29 it was 110 nM; in the assay with SK-MEL-5 it was 170 nM; in the assay on MCF7, 1200 nM; in the assay with MLM [1], 220 nM. In the assay filed under Bos taurus, this molecule showed an IC50 greater than 40000 nM.

For `COc1ccc(/C=C\c2ccc(OC)c(OC)c2)cc1` [7Z-3,4,4'-TRIMETHOXYSTILBENE], the EC50 with A549, with HT-29, in the assay with SK-MEL-5, in the assay on MCF7 and in the assay with MLM [1] was greater than 25000 nM throughout. The molecule further displayed an IC50 in the assay listed under Bos taurus of 18000 nM.

For `COc1ccc(/C=C\c2cc(OC)cc(OC)c2)cc1` [8Z-3,4',5-TRIMETHOXYSTILBENE], the EC50 stood at 130 nM in the assay with A549; 340 nM in the assay on HT-29; 420 nM in the assay on SK-MEL-5; 160 nM with MCF7; 98 nM in the assay on MLM [1]. In the assay listed under Bos taurus, it took 3800 nM to reach half-maximal inhibition (IC50).

Take `COc1cccc2c1C(=O)c1c(O)c3c(c(O)c1C2=O)C[C@@](O)(C(=O)CO)C[C@@H]3O[C@H]1C[C@H](N)[C@H](O)[C@H](C)O1` [DOXORUBICIN]: the EC50 stood at 29 nM in the assay on A549; 55 nM in the assay with HT-29; 130 nM with MLM [2]; 32 nM in the assay on SK-MEL-5; 31 nM in the assay on MCF7.

Take `COc1ccc(/C=C/c2cc(OC)cc(OC)c2)cc1` [TRISMETHOXYRESVERATROL]: the EC50 is 7500 nM in the assay on A549; 6900 nM in the assay on HT-29; 880 nM in the assay with SK-MEL-5; 9700 nM with MCF7; greater than 25000 nM in the assay with MLM [1]. In addition, the IC50 in the assay listed under Bos taurus is greater than 40000 nM.
